Data taken from ChEMBL document CHEMBL1137772, “Site-activated multifunctional chelator with acetylcholinesterase and neuroprotective-neurorestorative moieties for Alzheimer's therapy” (J Med Chem, 2009).
Activity calls are given as the source filed them. The calls are words filed in the database; no cut-off is given here.

Legend:
[1] = biological target: T1, Acetylcholinesterase (Rattus norvegicus) (UniProt P37136); test: Inhibition of AChE in Wistar rat brain homogenates at 1 uM by Ellman's method; type: tissue-based; conditions: TDE = time-dependent effect
T1 sequence (whole entry): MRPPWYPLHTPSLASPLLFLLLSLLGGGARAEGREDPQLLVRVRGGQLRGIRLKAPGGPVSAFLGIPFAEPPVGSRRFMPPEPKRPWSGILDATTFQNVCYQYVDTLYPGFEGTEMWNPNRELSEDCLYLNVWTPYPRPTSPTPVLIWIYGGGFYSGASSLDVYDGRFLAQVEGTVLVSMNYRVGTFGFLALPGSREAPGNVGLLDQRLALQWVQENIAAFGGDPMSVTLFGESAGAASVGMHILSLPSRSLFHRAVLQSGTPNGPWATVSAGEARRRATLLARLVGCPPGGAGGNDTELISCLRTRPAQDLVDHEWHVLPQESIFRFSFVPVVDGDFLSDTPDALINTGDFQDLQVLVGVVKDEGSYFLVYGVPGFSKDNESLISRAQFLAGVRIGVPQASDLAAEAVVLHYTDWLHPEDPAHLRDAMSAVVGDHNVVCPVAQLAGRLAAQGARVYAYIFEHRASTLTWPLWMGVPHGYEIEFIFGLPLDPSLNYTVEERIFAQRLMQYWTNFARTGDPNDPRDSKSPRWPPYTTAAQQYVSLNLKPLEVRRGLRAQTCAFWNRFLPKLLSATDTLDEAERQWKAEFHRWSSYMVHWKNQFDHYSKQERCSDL
Procedure, shortened: (§1)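 Modified Ellman method on rat brain homogenate enzymes, with acetylthiocholine as AChE substrate and butyrylthiocholine as BuChE substrate. For concentration–response, enzymes were preincubated with inhibitor for 3 h, and IC50 was obtained by nonlinear curve fitting. Mean ± SEM of three to five independent experiments, each in triplicate. The 1 µM AChE inhibition was followed as a time course.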

[2] = biological target: Butyrylcholinesterase (Rattus norvegicus) (UniProt Q9JKC1); test: Inhibition of BuChE in Wistar rat brain homogenates at 1 uM by Ellman's method; type: tissue-based; conditions: TDE = time-dependent effect
Sequence of Butyrylcholinesterase (Rattus norvegicus) (Q9JKC1 as listed by the source): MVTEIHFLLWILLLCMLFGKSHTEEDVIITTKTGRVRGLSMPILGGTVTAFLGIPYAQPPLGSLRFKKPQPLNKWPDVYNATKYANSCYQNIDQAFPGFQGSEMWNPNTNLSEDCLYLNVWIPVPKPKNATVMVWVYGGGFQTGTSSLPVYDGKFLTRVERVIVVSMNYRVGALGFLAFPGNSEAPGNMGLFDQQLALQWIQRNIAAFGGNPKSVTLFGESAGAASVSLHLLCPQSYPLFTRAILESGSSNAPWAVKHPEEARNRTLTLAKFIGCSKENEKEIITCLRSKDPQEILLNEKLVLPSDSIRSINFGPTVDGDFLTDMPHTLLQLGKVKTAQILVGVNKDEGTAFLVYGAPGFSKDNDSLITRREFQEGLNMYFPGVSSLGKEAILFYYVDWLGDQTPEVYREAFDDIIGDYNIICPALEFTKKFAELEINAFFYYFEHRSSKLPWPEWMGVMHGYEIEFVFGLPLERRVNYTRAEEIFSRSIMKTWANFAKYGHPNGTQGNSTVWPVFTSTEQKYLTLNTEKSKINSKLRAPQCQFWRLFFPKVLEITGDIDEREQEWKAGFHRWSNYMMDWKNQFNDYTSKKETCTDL

SH-SY5Y [3] = test: Cytotoxicity against human SH-SY5Y cells assessed as cell viability at 1 uM after 48 hrs by MTT assay relative to control; type: cell-based
Procedure, shortened: (§2)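 Human SH-SY5Y neuroblastoma cells were exposed to compound for 48 h, and viability was read by MTT assay. Mean ± SEM of three independent experiments.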

SH-SY5Y [4] = test: Cytotoxicity against human SH-SY5Y cells assessed as decrease in cell viability at 50 uM after 48 hrs by MTT assay relative to control; type: cell-based; procedure, shortened: as §2
SH-SY5Y [5] = test: Cytotoxicity against human SH-SY5Y cells assessed as decrease in cell viability at 10 uM after 48 hrs by MTT assay relative to control; type: cell-based; procedure, shortened: as §2
SH-SY5Y [6] = test: Cytotoxicity against human SH-SY5Y cells assessed as decrease in cell viability at 25 uM after 48 hrs by MTT assay relative to control; type: cell-based; procedure, shortened: as §2
[7] = biological target: Acetylcholinesterase (Electrophorus electricus) (UniProt O42275); test: Induction of electric eel AChE-mediated drug hydrolysis assessed as release of HLA20-iron complex at 0.2 mM by UV visible spectroscopy in presence of FeSO4
Sequence of Acetylcholinesterase (Electrophorus electricus) (O42275 24-633 limits assumed): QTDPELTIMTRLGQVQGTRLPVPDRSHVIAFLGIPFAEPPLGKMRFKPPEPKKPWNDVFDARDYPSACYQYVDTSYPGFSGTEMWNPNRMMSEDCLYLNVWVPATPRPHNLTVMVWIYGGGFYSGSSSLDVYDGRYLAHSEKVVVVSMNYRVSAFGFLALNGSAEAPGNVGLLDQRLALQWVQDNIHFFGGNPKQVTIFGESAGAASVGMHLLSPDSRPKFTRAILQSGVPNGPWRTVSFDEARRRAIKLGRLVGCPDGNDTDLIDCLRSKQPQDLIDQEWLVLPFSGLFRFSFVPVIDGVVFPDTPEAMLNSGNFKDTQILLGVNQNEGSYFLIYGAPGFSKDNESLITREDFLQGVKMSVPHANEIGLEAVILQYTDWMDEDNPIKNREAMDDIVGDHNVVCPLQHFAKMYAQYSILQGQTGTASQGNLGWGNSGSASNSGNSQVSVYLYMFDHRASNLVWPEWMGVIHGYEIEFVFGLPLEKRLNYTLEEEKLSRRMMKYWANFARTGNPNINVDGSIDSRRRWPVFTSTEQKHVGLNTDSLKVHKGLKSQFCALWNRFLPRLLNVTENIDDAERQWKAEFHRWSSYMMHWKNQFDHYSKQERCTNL
Procedure, shortened: (§3)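 UV/vis absorption spectra were recorded in 5% NH4Ac, pH 7. Prochelator (0.2 mM) was activated before adding CuSO4 or FeSO4 (0.2 mM).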

Acetylcholinesterase = biological target: T2, Acetylcholinesterase (Rattus norvegicus, UniProt P37136); test: Inhibition of AChE in Wistar rat brain homogenates by Ellman's method; type: tissue-based; procedure, shortened: as §1
T2 sequence (P37136 whole entry): T1 sequence (whole entry)

[8] = biological target: Acetylcholinesterase (Electrophorus electricus) (UniProt O42275); test: […] of electric eel AChE-mediated drug hydrolysis assessed as release of HLA20-copper complex at 0.2 mM by UV visible spectroscopy in presence of CuSO4; procedure, shortened: as §3
Rattus norvegicus = species on record: Rattus norvegicus; test: Selectivity ratio of IC50 for BuChE to IC50 for AChE in Wistar rat brain homogenates; type: tissue-based; procedure, shortened: as §1
Butyrylcholinesterase = Butyrylcholinesterase (Rattus norvegicus, UniProt Q9JKC1); test: Inhibition of BuChE in Wistar rat brain homogenates by Ellman's method; type: tissue-based; procedure, shortened: as §1
Sequence of Butyrylcholinesterase (Q9JKC1 whole entry): as the sequence (Q9JKC1 as listed by the source) above

| SMILES | Activity [1] | Activity [2] | Activity (SH-SY5Y [3]) | Activity (SH-SY5Y [4]) | Activity (SH-SY5Y [5]) | Activity (SH-SY5Y [6]) | Activity [7] | IC50 (Acetylcholinesterase) [µM] | Activity [8] | Ratio IC50 (Rattus norvegicus) | IC50 (Butyrylcholinesterase) [µM] |
| --- | --- | --- | --- | --- | --- | --- | --- | --- | --- | --- | --- |
| CCN(C)C(=O)Oc1cccc([C@H](C)N(C)C)c1 | tde | tde | – | – | – | – | – | – | – | – | – |
| C#CCN1CCN(Cc2ccc(O)c3ncccc23)CC1 | – | – | Non-toxic | 98% | 60% | 87% | – | – | – | – | – |
| C#CCN1CCN(Cc2ccc(OC(=O)N(C)C)c3ncccc23)CC1 | tde | tde | Non-toxic | Toxic | Non-toxic | Toxic | Active | 0.5 | Active | 85 | 42.6 |
